Calls of active or inactive are those of the source. The calls are words filed in the database; no cut-off is given here.
Legend:
[1] = target: Mast/stem cell growth factor receptor Kit (Homo sapiens) (UniProt P10721); assay: Inhibition of c-kit at 1 uM
[2] = target: Tyrosine-protein kinase Lck (Homo sapiens) (UniProt P06239); assay: Inhibition of LCK at 1 uM
[3] = target: Mitogen-activated protein kinase 1 (Homo sapiens) (UniProt P28482); assay: Inhibition of human MAPK1 at 1 uM
How it was run: (§1)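 Recombinant kinases were screened in a commercial profiling panel with the compound at a single concentration of 1 μM. The read-out is percent inhibition of each enzyme's kinase activity.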

[4] = target: Dual specificity mitogen-activated protein kinase kinase 1 (Homo sapiens) (UniProt Q02750); assay: Inhibition of human MEK1 at 1 uM
[5] = Inhibition of MKK at 1 uM; how it was run: as §1
[6] = target: Dual specificity mitogen-activated protein kinase kinase 6 (Homo sapiens) (UniProt P52564); assay: Inhibition of MKK6 at 1 uM
[7] = target: Platelet-derived growth factor receptor beta (Homo sapiens) (UniProt P09619); assay: Inhibition of PDGFRbeta at 1 uM
[8] = target: Ribosomal protein S6 kinase beta-1 (Homo sapiens) (UniProt P23443); assay: Inhibition of human P70S6K at 1 uM
[9] = target: Phosphatidylinositol 4,5-bisphosphate 3-kinase catalytic subunit gamma isoform (Homo sapiens) (UniProt P48736); assay: Inhibition of human PI3-Kgamma at 1 uM
Homo sapiens [10] = species: Homo sapiens; assay: Inhibition of human PKA at 1 uM; how it was run: as §1
Homo sapiens [11] = species: Homo sapiens; assay: Inhibition of human PKBalpha at 1 uM; how it was run: as §1
[12] = target: Protein kinase C alpha type (Homo sapiens) (UniProt P17252); assay: Inhibition of human PKCalpha at 1 uM
[13] = Inhibition of cell migration of rat REF52 cells assessed as reduction in rate of movement of cell into wound at 10 uM by wound healing assay in presence of 10% serum; type: functional; design: scale not given: the % may be the effect or the level left
[14] = target: Cyclin-dependent kinase 1/cyclin B1 (Homo sapiens, UniProt P06493); assay: Inhibition of human CDK1/cyclinB; type: protein-complex assay
[15] = target: Cyclin-dependent kinase 7 (Homo sapiens, UniProt P50613); assay: Inhibition of human CDK7/cyclinH/MAT1
[16] = target: Glycogen synthase kinase-3 beta (Homo sapiens, UniProt P49841); assay: Inhibition of human GSK3-beta
NIH3T3 [17] = assay: Inhibition of focal adhesion turnover in wounded mouse NIH3T3 cells expressing GFP-paxillin assessed as average adhesion life-time at 10 uM by TIRF microscopy; type: functional
[18] = target: Paxillin (Rattus norvegicus) (UniProt Q66H76); assay: Induction of paxillin organization loss in focal adhesion in rat REF52 cells at 3 uM after 1 hr by immunostaining; type: cell-based
How it was run: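 REF52 cells held in suspension 30 min to 1 h without serum with inhibitor, then plated on 5 μg/ml fibronectin-coated coverslips for 60 min with inhibitor still present. Cells fixed in 4% paraformaldehyde, permeabilized with Triton X-100 and immunostained for paxillin and phospho-FAK Tyr397. Imaged by fluorescence microscopy, 60× objective.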

Focal adhesion kinase 1 [19] = target: T1, Focal adhesion kinase 1 (Homo sapiens, UniProt Q05397); assay: Inhibition of FAK Tyr397 phosphorylation in human A431 cells by ELISA
Focal adhesion kinase 1 [20] = target: T1, Focal adhesion kinase 1; assay: Inhibition of FAK Tyr397 phosphorylation in human PC3 cells after 60 mins by Western blot analysis
Focal adhesion kinase 1 [21] = target: T1, Focal adhesion kinase 1; assay: Inhibition of FAK Tyr397 phosphorylation in human SKOV3 cells after 60 mins by Western blot analysis
Focal adhesion kinase 1 [22] = target: T1, Focal adhesion kinase 1; assay: Inhibition of FAK Tyr397 phosphorylation in human L3.6pl cells after 60 mins by Western blot analysis
Focal adhesion kinase 1 [23] = target: T1, Focal adhesion kinase 1; assay: Inhibition of FAK Tyr397 phosphorylation in human FG cells after 60 mins by Western blot analysis
[24] = Inhibition of FAK Tyr397 phosphorylation in dog MDCK cells after 60 mins by Western blot analysis; type: cell-based; details: Canis lupus familiaris, 1 h
How it was run: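 MDCK cells treated with increasing inhibitor concentrations, 60 min, as for REF52. Whole-cell lysates immunoblotted for phospho-FAK Tyr397 and total FAK. Phospho-signal normalized to total FAK, and IC50 derived from the concentration series.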

Fibroblast = assay: Inhibition of cell growth in […] fibroblast at 10 uM; type: functional, cell-based
[25] = target: Paxillin (Rattus norvegicus) (UniProt Q66H76); assay: Decrease in Paxillin Try31 phosphorylation in rat REF52 cells; type: cell-based
How it was run: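 REF52 cells exposed to 1 μm inhibitor for the indicated times, then lysed in CH buffer containing phosphatase and protease inhibitors. Whole-cell lysates resolved by SDS-PAGE and immunoblotted with anti-phospho-Tyr31 paxillin and anti-paxillin.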

MDCK = assay: Induction of apoptosis in attached dog MDCK cells assessed as histone accumulation after 16 hrs by ELISA; type: functional, cell-based; details: Canis lupus familiaris
How it was run: (§2)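 Attached cells in serum-containing medium treated with inhibitor at the indicated concentrations, 24 h for REF52 and PC3, 16 h for MDCK, then lysed. Free histones in lysates measured by cell death detection ELISA, in duplicate. Untreated adherent cells were the negative control. Cells suspended 16–24 h in serum-free medium were the positive control. One of three experiments shown.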

REF52 = assay: Induction of apoptosis in attached rat REF52 cells assessed as histone accumulation after 24 hrs by ELISA; type: functional, cell-based; how it was run: as §2
PC-3 [26] = assay: Induction of apoptosis in attached human PC3 cells assessed as histone accumulation after 24 hrs by ELISA; type: functional, cell-based; how it was run: as §2
NIH3T3 [27] = assay: Inhibition of focal adhesion turnover in wounded mouse NIH3T3 cells expressing GFP-paxillin assessed as decrease in rate of disassembly by TIRF microscopy; type: functional, cell-based
PC-3 [28] = assay: Cell number in human PC3 cells at 1 uM after 3 days as % of control; details: PC-3, 72 h
[29] = Cell number in rat REF52 cells at 1 uM after 3 days as % of control; details: REF52, 72 h
PC-3 [30] = assay: Cell number in human PC3 cells at 10 uM after 3 days as % of control; details: PC-3, 72 h
[31] = Cell number in rat REF52 cells at 10 uM after 3 days as % of control; details: REF52, 72 h
PC-3 [32] = assay: Induction of apoptosis in human PC3 cells attached in serum containing medium assessed as histone accumulation after 24 hrs by ELISA

T1 sequence (Q05397 whole entry): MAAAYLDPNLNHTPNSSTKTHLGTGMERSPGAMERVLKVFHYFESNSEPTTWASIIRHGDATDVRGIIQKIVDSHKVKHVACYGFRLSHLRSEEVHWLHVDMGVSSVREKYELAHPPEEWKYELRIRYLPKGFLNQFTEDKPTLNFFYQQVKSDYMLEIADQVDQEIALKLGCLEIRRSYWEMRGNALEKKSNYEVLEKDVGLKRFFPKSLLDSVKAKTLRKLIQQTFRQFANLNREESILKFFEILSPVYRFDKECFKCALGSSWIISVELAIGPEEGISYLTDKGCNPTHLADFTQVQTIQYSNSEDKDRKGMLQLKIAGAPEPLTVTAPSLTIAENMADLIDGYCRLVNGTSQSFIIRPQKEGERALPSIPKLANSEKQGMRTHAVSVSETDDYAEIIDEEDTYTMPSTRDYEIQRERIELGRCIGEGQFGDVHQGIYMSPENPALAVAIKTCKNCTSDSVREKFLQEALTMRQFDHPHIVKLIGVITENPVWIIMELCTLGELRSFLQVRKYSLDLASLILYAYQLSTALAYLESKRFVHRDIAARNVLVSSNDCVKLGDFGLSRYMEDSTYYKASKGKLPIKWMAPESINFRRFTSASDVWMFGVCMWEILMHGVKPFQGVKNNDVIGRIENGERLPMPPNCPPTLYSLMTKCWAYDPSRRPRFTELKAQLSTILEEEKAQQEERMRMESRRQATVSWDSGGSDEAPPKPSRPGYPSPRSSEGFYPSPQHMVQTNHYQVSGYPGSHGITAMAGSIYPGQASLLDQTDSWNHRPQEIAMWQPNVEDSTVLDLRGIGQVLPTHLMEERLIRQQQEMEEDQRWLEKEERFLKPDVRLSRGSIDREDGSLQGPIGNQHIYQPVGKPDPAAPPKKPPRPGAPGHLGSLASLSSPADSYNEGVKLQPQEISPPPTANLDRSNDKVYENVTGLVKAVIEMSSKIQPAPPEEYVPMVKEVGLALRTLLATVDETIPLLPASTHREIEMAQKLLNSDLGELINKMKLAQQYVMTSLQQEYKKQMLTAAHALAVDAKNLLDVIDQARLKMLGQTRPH
Chain of Paxillin (Rattus norvegicus) (Q66H76 whole entry): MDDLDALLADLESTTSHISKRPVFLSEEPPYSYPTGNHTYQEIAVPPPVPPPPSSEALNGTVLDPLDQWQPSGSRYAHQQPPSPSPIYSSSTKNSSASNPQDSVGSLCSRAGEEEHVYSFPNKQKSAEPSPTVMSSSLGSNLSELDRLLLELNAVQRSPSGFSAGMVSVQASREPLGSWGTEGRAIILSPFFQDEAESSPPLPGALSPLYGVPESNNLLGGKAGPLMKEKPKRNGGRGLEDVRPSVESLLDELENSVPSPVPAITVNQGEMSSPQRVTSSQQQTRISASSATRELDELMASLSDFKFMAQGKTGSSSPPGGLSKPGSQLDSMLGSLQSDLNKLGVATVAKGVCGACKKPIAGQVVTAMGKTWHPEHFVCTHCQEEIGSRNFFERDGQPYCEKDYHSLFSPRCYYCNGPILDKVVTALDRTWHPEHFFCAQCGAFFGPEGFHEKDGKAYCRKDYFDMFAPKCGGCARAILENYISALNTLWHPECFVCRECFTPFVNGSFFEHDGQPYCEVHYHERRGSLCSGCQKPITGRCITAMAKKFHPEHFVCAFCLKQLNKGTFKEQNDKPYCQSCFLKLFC
Chain of Ribosomal protein S6 kinase beta-1 (Homo sapiens) (P23443 whole entry, looked up, canonical isoform): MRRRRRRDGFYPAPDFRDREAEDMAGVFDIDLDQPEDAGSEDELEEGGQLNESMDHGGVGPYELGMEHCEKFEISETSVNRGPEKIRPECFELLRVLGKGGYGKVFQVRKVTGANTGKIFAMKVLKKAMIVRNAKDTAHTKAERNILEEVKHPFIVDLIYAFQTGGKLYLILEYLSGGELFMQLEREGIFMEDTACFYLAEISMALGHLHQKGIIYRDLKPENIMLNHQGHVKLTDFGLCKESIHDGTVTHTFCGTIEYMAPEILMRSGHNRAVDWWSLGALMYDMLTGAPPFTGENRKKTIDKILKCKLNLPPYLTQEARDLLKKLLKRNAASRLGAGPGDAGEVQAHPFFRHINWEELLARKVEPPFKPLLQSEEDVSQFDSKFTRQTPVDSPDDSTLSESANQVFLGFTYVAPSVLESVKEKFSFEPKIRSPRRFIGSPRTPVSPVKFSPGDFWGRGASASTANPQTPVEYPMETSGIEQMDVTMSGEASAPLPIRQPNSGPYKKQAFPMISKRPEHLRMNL
Chain of Mast/stem cell growth factor receptor Kit (Homo sapiens) (P10721 whole entry): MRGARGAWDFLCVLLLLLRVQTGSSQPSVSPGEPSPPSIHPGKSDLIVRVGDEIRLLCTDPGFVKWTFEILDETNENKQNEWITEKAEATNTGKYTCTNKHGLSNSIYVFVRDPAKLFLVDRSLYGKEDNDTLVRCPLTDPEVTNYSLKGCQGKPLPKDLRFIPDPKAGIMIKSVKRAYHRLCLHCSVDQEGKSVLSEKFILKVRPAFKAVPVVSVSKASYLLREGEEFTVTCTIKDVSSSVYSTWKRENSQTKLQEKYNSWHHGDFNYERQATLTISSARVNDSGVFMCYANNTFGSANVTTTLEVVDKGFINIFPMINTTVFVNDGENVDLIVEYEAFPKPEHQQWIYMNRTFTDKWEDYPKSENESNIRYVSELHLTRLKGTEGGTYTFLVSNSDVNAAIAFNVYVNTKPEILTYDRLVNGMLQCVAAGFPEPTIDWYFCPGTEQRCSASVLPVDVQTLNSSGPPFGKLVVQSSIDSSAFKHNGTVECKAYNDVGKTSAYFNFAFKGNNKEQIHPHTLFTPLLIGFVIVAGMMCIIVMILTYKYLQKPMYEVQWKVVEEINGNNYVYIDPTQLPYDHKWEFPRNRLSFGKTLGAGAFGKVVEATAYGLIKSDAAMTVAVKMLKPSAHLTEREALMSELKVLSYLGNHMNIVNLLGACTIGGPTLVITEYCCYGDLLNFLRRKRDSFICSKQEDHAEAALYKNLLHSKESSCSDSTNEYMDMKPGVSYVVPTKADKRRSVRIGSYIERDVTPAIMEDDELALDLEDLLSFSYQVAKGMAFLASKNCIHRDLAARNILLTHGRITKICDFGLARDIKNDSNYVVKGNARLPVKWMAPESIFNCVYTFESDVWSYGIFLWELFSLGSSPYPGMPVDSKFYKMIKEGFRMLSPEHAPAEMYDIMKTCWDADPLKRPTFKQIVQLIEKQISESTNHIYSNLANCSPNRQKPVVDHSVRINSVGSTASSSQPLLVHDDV
Chain of Cyclin-dependent kinase 7 (P50613 whole entry): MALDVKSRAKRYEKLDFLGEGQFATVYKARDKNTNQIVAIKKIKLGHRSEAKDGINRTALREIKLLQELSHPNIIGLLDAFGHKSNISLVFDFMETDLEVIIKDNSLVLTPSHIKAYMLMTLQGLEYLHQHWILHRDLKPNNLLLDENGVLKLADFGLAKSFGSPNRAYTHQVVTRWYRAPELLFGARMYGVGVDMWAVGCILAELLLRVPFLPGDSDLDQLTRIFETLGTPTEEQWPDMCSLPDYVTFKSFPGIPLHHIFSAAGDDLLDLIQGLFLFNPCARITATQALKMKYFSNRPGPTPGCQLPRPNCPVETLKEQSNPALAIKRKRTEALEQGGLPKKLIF
Chain of Dual specificity mitogen-activated protein kinase kinase 1 (Homo sapiens) (Q02750 whole entry): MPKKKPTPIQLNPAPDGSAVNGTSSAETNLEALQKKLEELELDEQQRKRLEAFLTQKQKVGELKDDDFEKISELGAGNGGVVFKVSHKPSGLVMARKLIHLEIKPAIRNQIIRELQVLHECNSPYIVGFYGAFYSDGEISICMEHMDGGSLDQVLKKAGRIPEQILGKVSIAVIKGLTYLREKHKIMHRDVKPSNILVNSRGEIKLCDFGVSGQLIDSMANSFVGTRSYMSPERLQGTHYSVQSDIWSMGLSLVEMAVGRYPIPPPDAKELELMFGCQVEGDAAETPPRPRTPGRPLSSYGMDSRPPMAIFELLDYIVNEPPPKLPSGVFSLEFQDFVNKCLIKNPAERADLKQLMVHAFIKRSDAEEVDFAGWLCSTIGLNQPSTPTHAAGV
Chain of Mitogen-activated protein kinase 1 (Homo sapiens) (P28482 whole entry): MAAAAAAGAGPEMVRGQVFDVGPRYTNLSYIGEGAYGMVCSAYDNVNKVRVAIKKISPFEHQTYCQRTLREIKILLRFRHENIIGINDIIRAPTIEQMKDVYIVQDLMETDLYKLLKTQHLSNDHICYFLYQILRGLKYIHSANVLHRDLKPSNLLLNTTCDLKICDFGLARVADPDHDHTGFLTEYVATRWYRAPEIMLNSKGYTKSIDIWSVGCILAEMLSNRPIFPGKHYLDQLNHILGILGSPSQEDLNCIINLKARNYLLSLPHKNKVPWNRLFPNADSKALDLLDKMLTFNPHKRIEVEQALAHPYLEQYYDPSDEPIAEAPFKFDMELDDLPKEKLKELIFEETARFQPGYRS
Chain of Tyrosine-protein kinase Lck (Homo sapiens) (P06239 2-509 limits assumed): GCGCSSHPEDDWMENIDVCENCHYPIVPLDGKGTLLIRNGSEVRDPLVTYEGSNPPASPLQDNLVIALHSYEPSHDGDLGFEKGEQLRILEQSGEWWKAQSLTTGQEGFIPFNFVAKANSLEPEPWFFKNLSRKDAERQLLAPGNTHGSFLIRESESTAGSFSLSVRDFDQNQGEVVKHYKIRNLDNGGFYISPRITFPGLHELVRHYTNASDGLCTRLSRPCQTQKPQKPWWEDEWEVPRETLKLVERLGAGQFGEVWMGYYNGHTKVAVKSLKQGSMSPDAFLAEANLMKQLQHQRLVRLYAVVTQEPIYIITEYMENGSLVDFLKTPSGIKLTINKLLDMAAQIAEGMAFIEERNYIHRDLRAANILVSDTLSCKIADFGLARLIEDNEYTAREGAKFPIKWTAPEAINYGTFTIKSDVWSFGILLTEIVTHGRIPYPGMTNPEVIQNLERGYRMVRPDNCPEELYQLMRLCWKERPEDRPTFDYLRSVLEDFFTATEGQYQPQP

CS(=O)(=O)c1cccc(CNc2nc(Nc3ccc4c(c3)CCC(=O)N4)ncc2C(F)(F)F)c1
inhibition [1]: 25%
inhibition [2]: 0%
inhibition [3]: 48%
inhibition [4]: 20%
inhibition [5]: 48%
inhibition [6]: 16%
inhibition [7]: 2%
inhibition [8]: 31%
inhibition [9]: 0%
inhibition (Homo sapiens [10]): 0%
inhibition (Homo sapiens [11]): 13%
inhibition [12]: 12%
Activity [13]: 60%
IC50 [14]: 486 nM
IC50 [15]: 197 nM
IC50 [16]: > 1000 nM
Time (NIH3T3 [17]): 42 min
Activity [18]: Active
IC50 (Focal adhesion kinase 1 [19]): 11 nM
IC50 (Focal adhesion kinase 1 [20]): 100 nM
IC50 (Focal adhesion kinase 1 [21]): 50 nM
IC50 (Focal adhesion kinase 1 [22]): 300 nM
IC50 (Focal adhesion kinase 1 [23]): 30 nM
IC50 [24]: 500 nM
Activity (Fibroblast): Active
Activity [25]: Dose-dependent effect
Activity (MDCK): inactive
Activity (REF52): inactive
Activity (PC-3 [26]): inactive
Activity (NIH3T3 [27]): Active
level, % of control at 1 µM (PC-3 [28]): 109%
level, % of control at 1 µM [29]: 141%
level, % of control at 10 µM (PC-3 [30]): 17%
level, % of control at 10 µM [31]: 7%
Activity (PC-3 [32]): inactive

From ChEMBL document CHEMBL1156453, “Cellular characterization of a novel focal adhesion kinase inhibitor” (J Biol Chem, 2007)
